From ChEMBL document CHEMBL1275249, “Meropenem dosing in critically ill patients with sepsis receiving high-volume continuous venovenous hemofiltration” (Antimicrob Agents Chemother, 2010)
Values after ≈ are worked out from the molar mass of the structure shown.

Tests used:
[1] = Cmax in critically ill patient with sepsis at […], iv administered every 8 hrs by HPLC method; assay type: ADME, organism-based; set-up: route intravenous; details: human, in vivo
In short: (§1)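 Meropenem 1,000 mg as reconstituted IV bolus via central venous catheter every 8 h in septic ICU patients on CVVHF. Plasma sampled predose and at 15–480 min, plus 0–8 h urine. Levels measured by validated C18 HPLC-UV at 298 nm with ertapenem internal standard. Noncompartmental analysis used linear trapezoidal AUC0-8 and AUMC, and λz from 2–8 h log-linear regression.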

Homo sapiens [2] = assay: Clearance not mediated by CVVHF in critically ill patient with sepsis at […], iv administered every 8 hrs by HPLC method; assay type: ADME, organism-based; set-up: route intravenous; details: in vivo
Homo sapiens [3] = species: Homo sapiens; assay: Plasma protein binding in patient with acute kidney injury; assay type: ADME, organism-based
Homo sapiens [4] = assay: Ultrafiltration flow rate in critically ill patient with sepsis receiving high-volume continuous venovenous hemofiltration at […], iv administered every 8 hrs by HPLC method; assay type: ADME, organism-based; set-up: route intravenous; details: in vivo
Homo sapiens [5] = assay: Hemofiltration clearance in critically ill patient with sepsis receiving high-volume continuous venovenous hemofiltration at […], iv administered every 8 hrs by HPLC method; assay type: ADME, organism-based; set-up: route intravenous; details: in vivo
In short: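 Same 1,000 mg q8h IV bolus regimen on CVVHF. Filter was changed if it was over 3 h old at the start of sampling. Pre- and postfilter blood and ultrafiltrate were collected at matched times over 0–480 min, and all ultrafiltrate was collected for the interval. Concentrations were measured by HPLC-UV. CVVHF clearance = ultrafiltrate amount/AUC0-8; […].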

[6] = Renal clearance in critically ill patient with sepsis at […], iv administered every 8 hrs by HPLC method; assay type: ADME, organism-based, Kidney; set-up: route intravenous; details: human, in vivo, read-out: CL_renal (converted); in short: as §1
[7] = tested on: Burkholderia pseudomallei; assay: Antimicrobial activity against Burkholderia pseudomallei; assay type: functional
[8] = fT>MIC in patient with acute kidney injury infected with Burkholderia pseudomallei; assay type: functional
In short: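 Ten critically ill septic patients with AKI on high-volume CVVHF received meropenem 1,000 mg every 8 h as a central-venous bolus. Plasma was assayed by HPLC-UV at 298 nm with an ertapenem internal standard. Concentration-time data were compared with an MIC of 4 mg/liter.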

**Q.** With `C[C@@H](O)[C@H]1C(=O)N2C(C(=O)O)=C(S[C@@H]3CN[C@H](C(=O)N(C)C)C3)[C@H](C)[C@H]12` [MEROPENEM] as the compound, how does the Cmax [1] read?
**A.** 56.6 µg/mL

**Q.** What about the CL (Homo sapiens [2]) of the same compound?
**A.** 2.4 L/h

**Q.** And the Activity (Homo sapiens [3])?
**A.** 2%

**Q.** What about the Activity (Homo sapiens [4]) of the same compound?
**A.** 4.4 L/h

**Q.** What about the CL (Homo sapiens [5]) of the same compound?
**A.** 3.5 L/h

**Q.** What about the CL renal at 8 h [6] of the same compound?
**A.** 0.0833 mL/min

**Q.** What about the MIC90 [7] of the same compound?
**A.** 4 µg/mL (≈ 10.4 µM)

**Q.** And the “fT>MIC” value [8]?
**A.** 40%
